Results taken from ChEMBL document CHEMBL2407079, “Potent DGAT1 Inhibitors in the Benzimidazole Class with a Pyridyl-oxy-cyclohexanecarboxylic Acid Moiety” (ACS Med Chem Lett, 2013).
Calls of active or inactive are those of the source. The calls are words filed in the database; no cut-off is given here.

Key:
[1] = target: T1, Diacylglycerol O-acyltransferase 1 (Mus musculus, UniProt Q9Z2A7); experiment: Inhibition of mouse DGAT1
T1 sequence (Q9Z2A7 whole entry): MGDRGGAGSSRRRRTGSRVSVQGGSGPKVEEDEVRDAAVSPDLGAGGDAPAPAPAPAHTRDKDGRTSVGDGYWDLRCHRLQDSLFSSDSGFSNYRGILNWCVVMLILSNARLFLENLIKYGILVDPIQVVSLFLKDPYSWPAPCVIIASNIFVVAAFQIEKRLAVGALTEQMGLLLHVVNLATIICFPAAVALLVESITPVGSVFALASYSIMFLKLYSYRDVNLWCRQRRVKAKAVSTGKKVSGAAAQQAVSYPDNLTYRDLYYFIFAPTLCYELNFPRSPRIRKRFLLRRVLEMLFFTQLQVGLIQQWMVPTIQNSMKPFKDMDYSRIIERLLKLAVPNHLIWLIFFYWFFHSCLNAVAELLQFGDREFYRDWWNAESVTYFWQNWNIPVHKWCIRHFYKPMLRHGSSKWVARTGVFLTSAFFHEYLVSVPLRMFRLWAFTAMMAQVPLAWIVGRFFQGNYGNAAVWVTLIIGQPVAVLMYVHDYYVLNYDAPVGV

[2] = target: T2, Diacylglycerol O-acyltransferase 1 (Homo sapiens, UniProt O75907); experiment: Inhibition of human DGAT1
T2 sequence (O75907 whole entry): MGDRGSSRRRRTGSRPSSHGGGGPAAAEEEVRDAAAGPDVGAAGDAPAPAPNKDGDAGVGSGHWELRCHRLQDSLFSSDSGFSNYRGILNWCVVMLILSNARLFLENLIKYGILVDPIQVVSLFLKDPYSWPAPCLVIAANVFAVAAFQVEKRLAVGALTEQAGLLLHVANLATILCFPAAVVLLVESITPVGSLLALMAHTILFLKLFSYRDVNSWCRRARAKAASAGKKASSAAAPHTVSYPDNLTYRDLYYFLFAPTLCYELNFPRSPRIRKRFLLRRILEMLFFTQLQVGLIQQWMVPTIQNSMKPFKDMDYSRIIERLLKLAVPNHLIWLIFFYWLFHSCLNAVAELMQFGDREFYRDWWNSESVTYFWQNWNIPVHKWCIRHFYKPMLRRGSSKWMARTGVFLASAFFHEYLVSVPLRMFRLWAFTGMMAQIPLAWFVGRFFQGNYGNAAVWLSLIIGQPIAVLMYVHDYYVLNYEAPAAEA

[3] = Lipophilicity, log D of the compound by HPLC analysis; format: physicochemical
Mus musculus [4] = experiment: Reduction in triglyceride excursion in mouse at 10 mg/kg, po measured at 18 hrs by lipid tolerance test; format: functional; parameters: scale not given: the % may be the effect or the level left
In short: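 Mouse lipid tolerance test. Oral dose of 10 mg/kg as a suspension in 0.5% methylcellulose; triglyceride reduction read at 18 h.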

[5] = AUC in Sprague-Dawley rat at 2 mg/kg, po; format: ADME, organism-based; parameters: dose 2 mg/kg, route oral; conditions: plasma
In short: (§1)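 Sprague–Dawley rats; 1 mg/kg iv and 2 mg/kg p.o., both as solutions in EtOH/PEG400/water (10:50:40). Plasma AUC measured for the parent and, where applicable, for the epimerized metabolite formed in vivo.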

[6] = Bioavailability in Sprague-Dawley rat at 1 mg/kg, iv; format: ADME, organism-based; conditions: in vivo
In short: (§2)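 Sprague–Dawley rats; intravenous dose of 1 mg/kg given as a solution in EtOH/PEG400/water (10:50:40).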

[7] = Clearance in Sprague-Dawley rat at 1 mg/kg, iv; format: ADME, organism-based; parameters: dose 1 mg/kg, route intravenous; conditions: in vivo; in short: as §2
[8] = Half life in Sprague-Dawley rat at 1 mg/kg, iv; format: ADME, organism-based; parameters: dose 1 mg/kg, route intravenous; conditions: in vivo; in short: as §2
Rattus norvegicus = experiment: AUC in Sprague-Dawley rat assessed as cis-4-(5-(5-fluoro-1H-benzo[d]imidazol-2-yl)-2,3'-bipyridin-6'-yloxy)cyclohexanecarboxylic acid at 2 mg/kg, po; format: ADME, organism-based, Plasma; parameters: dose 2 mg/kg, route oral; conditions: in vivo; in short: as §1
[9] = Volume of distribution at steady state in Sprague-Dawley rat at 1 mg/kg, iv; format: ADME, organism-based; parameters: dose 1 mg/kg, route intravenous; conditions: in vivo, read-out: Vdss; in short: as §2
Mus musculus [10] = experiment: Reduction in triglyceride excursion in mouse at 3 mg/kg, po by lipid tolerance test; format: functional; parameters: scale not given: the % may be the effect or the level left
Canis familiaris = experiment: Reduction in triglyceride excursion in dog at 3 mg/kg, po administered 1 hr prior lipid-challenge measured up to 24 hrs by lipid tolerance test; format: functional, organism-based; parameters: dose 3 mg/kg; conditions: Canis lupus familiaris
In short: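 Dog lipid tolerance test. Oral dose of 3 mg/kg in 0.5% methyl cellulose; lipid challenge 1 h after dosing; triglyceride excursion compared with a vehicle group over time; plasma drug levels sampled from 0 to 24 h.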

| IC50 [1] [nM] | IC50 [2] [nM] | logD [3] | SMILES | Activity (Mus musculus [4]) [%] | also measured |
| --- | --- | --- | --- | --- | --- |
| 4.2 | 2 | 1.43 | O=C(O)[C@H]1CC[C@H](Oc2ccc(-c3ccc(-c4nc5cc(Cl)ccc5[nH]4)cn3)cn2)CC1 | 83 |  |
| 2.2 | 1.7 | 1.62 | O=C(O)[C@H]1CC[C@@H](Oc2ccc(-c3ccc(-c4nc5cc(C(F)(F)F)ccc5[nH]4)cn3)cn2)CC1 | 84 |  |
| 4.3 | 1.3 |  | O=C(O)[C@H]1CC[C@H](Oc2ccc(-c3ccc(-c4nc5cc(F)c(F)cc5[nH]4)cn3)cn2)CC1 |  |  |
|  | 11 |  | COc1ccc2[nH]c(-c3ccc(-c4ccc(O[C@H]5CC[C@@H](C(=O)O)CC5)nc4)nc3)nc2n1 |  |  |
| 358 | 101 |  | CS(=O)(=O)c1ccc2nc(-c3ccc(-c4ccc(O[C@H]5CC[C@@H](C(=O)O)CC5)nc4)nc3)[nH]c2c1 |  |  |
| 727 | 137 |  | CS(=O)(=O)c1ccc2nc(-c3ccc(-c4ccc(O[C@H]5CC[C@H](C(=O)O)CC5)nc4)nc3)[nH]c2c1 |  |  |
|  | 14 |  | COc1ccc2[nH]c(-c3ccc(-c4ccc(O[C@H]5CC[C@H](C(=O)O)CC5)nc4)nc3)nc2n1 |  |  |
| 4.4 | 3 | 1.72 | O=C(O)[C@H]1CC[C@H](Oc2ccc(-c3ccc(-c4nc5cc(C(F)(F)F)ccc5[nH]4)cn3)cn2)CC1 | 84 |  |
| 8.1 | 2.5 |  | O=C(O)[C@H]1CC[C@H](Oc2ccc(-c3ccc(-c4nc5ccc(F)cc5[nH]4)cn3)cn2)CC1 |  | AUC [5]: 4.47 µM·h; bioavailability [6]: 24%; clearance [7]: 4.2 mL/min/kg; half-life [8]: 51.6 min; AUC (Rattus norvegicus): 0.48 µM·h; Vd [9]: 0.46 L/kg |
|  |  |  | O=C(O)[C@H]1CC[C@@H](Oc2ccc(-c3ccc(-c4nc5cc(F)ccc5[nH]4)cn3)cn2)CC1 |  | Activity (Mus musculus [10]): 72%; Activity (Canis familiaris): Active |
